An excerpt weighted towards active compounds, which were near 2.5% of everything screened.
B2AR ag: agonists of human beta-2 adrenergic receptor inducing internalization; 340,000 tested, 0.43% active; P07550; Am2.2-beta2AR cells, FAP receptor internalization, flow cytometry; response, % (test concentration not listed);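 active = response above a set limit, near 3 SD of response in nonfluorescent compounds, cut at about 42% in these data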
Target sequence (P07550 whole entry, looked up): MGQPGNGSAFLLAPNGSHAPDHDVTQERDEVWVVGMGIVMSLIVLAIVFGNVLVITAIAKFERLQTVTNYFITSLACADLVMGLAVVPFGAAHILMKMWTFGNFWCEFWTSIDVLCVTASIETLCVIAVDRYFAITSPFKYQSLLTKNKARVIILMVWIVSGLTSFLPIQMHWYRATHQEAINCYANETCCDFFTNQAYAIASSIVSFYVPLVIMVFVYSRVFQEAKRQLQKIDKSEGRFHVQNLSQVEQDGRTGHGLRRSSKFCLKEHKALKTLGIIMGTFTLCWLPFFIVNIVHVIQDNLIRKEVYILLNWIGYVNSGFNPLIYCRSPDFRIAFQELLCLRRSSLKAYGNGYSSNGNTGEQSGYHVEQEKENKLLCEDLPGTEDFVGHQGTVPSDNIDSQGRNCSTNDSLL
Rin1 Abl inh: human Rin1-Abl interaction inhibition | P00519+Q13671 | TR-FRET Rin1/Abl binding, biochemical | inhibition, % at 7.35 µM | 360,000 tested, 0.4% active | AID 588664; in the data active = inhibition above about 5%, passing the limit was not always enough
UHRF1 binding: UHRF1 methyl-DNA binding inhibition; 370,000 tested, 0.75% active; inhibition, % at 4.4 µM; UHRF1 binding to methylated oligo, TR-FRET; AID 687016; in the data active = inhibition above about 21%;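 also: UHRF1 SRA domain binding a hemimethylated CpG hairpin DNA probe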
Arr AP2 block: blocks beta-arrestin peptide binding to AP2 adaptin | FITC-arrestin peptide / GST-AP2 beads, flow cytometry; AP2 beta2 appendage carries R879A mutation | inhibition, % at 10 µM | 340,000 tested, 0.31% active;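 active = inhibition above a set limit, near 3 SD of compounds lacking own fluorescence, cut at about 54% in these data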
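Material – GST-tagged AP2 beta2-adaptin appendage (R879A) on 4 µm glutathione beads · Probe or stimulus – fluorescein-tagged arrestin peptide at 50 nM final · Timing – 12 min plus 1 h, RT · Detection – bead flow cytometry, FITC channel · Read-out basis – inhibition as reduced fluorescein signal on beads, percent · Medium – PBS plus Tween 20 (0.05%) and BSA (0.1%)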
ABHD5 PLIN5 PPI: blocks binding of human ABHD5 to perilipin-5. Split G. princeps luciferase complementation, luminescence, 4 h. inhibition, % at 4 µM. 360,000 tested, 0.78% active;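 active = inhibition above the mean inhibition across every tested compound plus 3 SD, cut at about 22% in these data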
MBD2 inh: MBD2-methylated oligo binding inhibition | TR-FRET, MBD2 binding to methylated oligonucleotide | AID 686964 | Q9UBB5 | 370,000 tested, 0.31% active | inhibition, % at 4.4 µM; in the data active = inhibition above about 13%
B2AR ag CP1: human beta-2 adrenergic receptor agonism, cherry pick; 1,100 tested, 25% active; percent response (surface receptor), % at 10 µM; Am2.2-beta2AR cells, FAP surface receptor, flow cytometry; stronger effect = lower value; shares compounds with B2AR ag;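 active = surface receptor percent response at or below 58%, roughly 3 SD from nonfluorescent compounds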
FAP fluor counter: flagged in Am2.2 fluorescence counterscreen for beta-2AR agonists; shares compounds with B2AR ag; Am2.2 cells, FAP fluorogen flow cytometry; stronger effect = lower value; calls only at 10 µM; 1,100 tested, under 10 active; AID 588765;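 active = percent response below a set limit in fluorescence channel 1 and below 50% in channel 8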
Numbers stand for hits; . = inactive; / = no result shown; ! = repeats disagree.

SMILES	B2AR ag	Rin1 Abl inh	UHRF1 binding	Arr AP2 block	ABHD5 PLIN5 PPI	MBD2 inh	B2AR ag CP1	FAP fluor counter
CC(=O)Oc1ccc(C(=O)Nc2cccc(C(=O)c3cccc(NC(=O)c4ccc(OC(C)=O)cc4)c3)c2)cc1	57	.	.	.	.	.	.	.
COc1ccccc1CNC(=O)CCn1c(=O)[nH]c2ccsc2c1=O	.	.	.	.	.	.	54!	.
O=S1(=O)c2ccc(N3CCCC3)cc2Oc2ccccc2CN1Cc1cn(Cc2ccccc2C(F)(F)F)nn1	/	/	.	/	/	.	/	/
CC12CCC(O)CC1=CCC1C2CCC2(C)C(c3ccn[nH]3)CCC12 (centres undefined)	44	.	.	.	.	.	.	.
CCOc1ccc2oc(C(=O)NCC(C)(C)CN(C)C)c(C)c2c1	55	.	.	.	.	.	.	.
COc1ccc(N(C(=O)c2snc(C(N)=O)c2N)C(C(=O)NC2CCCC2)c2ccco2)c(OC)c1 (centres undefined)	70	.	.	.	.	.	.	.
COc1ccc(-n2nc3c(N4CCC(C(=O)NCc5cccc(C)c5)CC4)nnc(C)c3c2C)cc1	92	.	.	.	.	.	27	.
COC(=O)c1ccc(CN2CCC(Oc3ccc(C(=O)N4CCCCC4)cc3)CC2)cc1	.	.	.	.	.	.	.	.
COC(=O)C1=C(C)N(Cc2ccccc2)C(=NCCc2cccnc2)N[C@H]1c1ccc(Br)cc1	47	.	/	.	.	/	.	.
CCCCOCCCNC(=O)C[C@@H]1C(=O)N2CCCC3=C2[C@@]1(C(=O)OC)CCCC3	/	/	.	/	/	.	/	/
O=C(CSc1nc2ccccc2n1Cc1ccccc1Cl)NN=C/C(Br)=C/c1ccccc1	/	/	.	/	/	.	/	/
O=C(Nc1cccc(Cl)c1)Nc1sccc1-c1nc2ccccc2s1	66.4	.	.	.	.	.	.	.
COC(=O)[C@]12C[C@H](CC(=O)N3CCOCC3)C(=O)N(CCc3ccc(OC)c(OC)c3)C1=C[C@H](COCc1ccccc1)O[C@@H]2C	/	/	.	/	/	.	/	/
Brc1ccc(Cn2nnc(-c3ccc(N4CCOCC4)cc3)n2)cc1	/	/	.	/	/	.	/	/
CCn1nc(C(=O)NNC(=O)c2ccc(OC(F)F)cc2)c2ccccc2c1=O	.	.	.	.	.	.	/	/
COC(=O)c1cc(OC)c(OC)cc1NC(=O)C(C)Sc1ccc(C)cc1 (centres undefined)	.	.	.	.	.	.	/	/
C[C@H](O)[C@@H]1CN2CCc3ccc(-c4ccc5c(c4)OCO5)cc3[C@@H]2C[C@@H]1N(C)C(=O)Nc1ccccc1	/	/	.	/	/	.	/	/
O=C(CSc1nc2ccccc2s1)NC(=O)NCc1ccco1	.	.	.	.	.	.	/	/
O=C(c1cc(COc2ccc(F)cc2Cl)on1)N1CC2C[C@@H]3CC1C[C@H](C2)C3	87	.	.	.	.	.	23	.
O=C(O)c1cc2nc(-c3ccccc3)cc(C(F)(F)F)n2n1	/	.	.	.	.	.	/	/
Cc1ccc(NC(=O)c2ncn(CCCNCCCc3ccccc3)n2)cc1C	42	.	.	.	.	.	.	.
N#CC1=C(N)OC2=C(CCc3ccccc32)C1c1ccccc1 (centres undefined)	43	.	.	.	.	.	28	.
CCOC(=O)c1ccc(NC(=O)Cn2nnc(-c3ccccc3)n2)cc1	64	.	.	.	.	.	1.2	.
Cc1ccc([N+](=O)[O-])cc1Nc1nc(N2CCOCC2)nc(N2CCOCC2)n1	50	.	.	.	.	.	.	.
c1ccc(-c2nnc3n2N=C(c2ccc4ccccc4c2)CS3)cc1	/	/	.	/	/	.	/	/
SMILES	B2AR ag	Rin1 Abl inh	UHRF1 binding	Arr AP2 block	ABHD5 PLIN5 PPI	MBD2 inh	B2AR ag CP1	FAP fluor counter
Nc1sc(-c2ccccc2)cc1C(=O)NCCc1c[nH]c2ccccc12	/	/	.	/	.	.	/	/
COc1ccccc1N1CCN(C(=O)CN(C)S(=O)(=O)c2cc(C)ccc2OC)CC1	.	.	.	.	.	.	.	.
CC(=O)c1cccc(N=c2scc(-c3ccc(S(=O)(=O)N4CCOCC4)cc3)n2CCO)c1	104	.	.	.	.	.	.	.
COc1ccccc1CNC(=O)CN1CCN(c2ccc(C(C)=O)cc2)CC1	54.2	.	.	.	.	.	.	.
O=C(C[C@H]1C[C@H](C(=O)N2CCOCC2)[C@@]2(CCC3CCCC3)c3[nH]c4cc(-c5ccco5)ccc4c3CCN2C1=O)NCCC1=CCCCC1	.	.	/	.	.	/	/	/
NC(=O)CC(NC(=O)Cc1ccc(Br)cc1)c1ccc(N2CCN(c3ccccn3)CC2)c([N+](=O)[O-])c1 (centres undefined)	63	.	.	.	.	.	.	.
Cc1nc(N2CCN(C(=O)COc3ccccc3C)CC2)c2c3c(sc2n1)CCCC3	/	/	.	/	/	.	/	/
Cc1cccc(C)c1-n1nnnc1C1(C)CN(S(C)(=O)=O)CC(=O)N1Cc1ccc(F)cc1 (centres undefined)	/	/	.	/	/	.	/	/
COC(=O)[C@]12C[C@H](CC(=O)NCC34CC5CC(CC(C5)C3)C4)C(=O)N(CCc3ccc(OC)c(OC)c3)C1=C[C@H](C(C)(C)C)O[C@@H]2C	/	/	.	/	/	.	/	/
c1ccc(OCCCCn2cnc3ccccc32)cc1	45	.	.	.	.	.	.	.
CC(=O)N1CCN(C2=NC(=O)N(c3ccc(Br)cc3)C(=O)C2)CC1	/	/	.	/	/	.	/	/
COc1ccccc1NC(=O)COC(=O)c1cc2c(s1)CCC2	.	.	.	.	.	.	/	/
COC(=O)C[C@H]1CC[C@H]2[C@H](COc3ccc(NC(=O)Nc4ccccc4F)cc3C(=O)N2C)O1	/	/	.	/	/	.	/	/
O=C1/C(=C/c2cccnc2)CCC/C1=C\c1cccnc1	/	/	.	/	/	.	/	/
Clc1cccc(C2Nc3cccc4cccc(c34)N2)c1Cl	.	.	.	.	.	.	.	.
O=C(CC1Oc2ccccc2NC1=O)NCCc1ccccc1 (centres undefined)	44	.	.	.	.	.	.	.
CC(NC(=O)c1ccc(S(=O)(=O)N(C)C)cc1)c1ccc(-n2ccnc2)cc1 (centres undefined)	.	.	.	.	.	.	/	/
COc1cc(O)cc(O)c1C(=O)/C=C/c1ccccc1	.	.	.	.	.	.	/	/
CC(C)(C)c1ccc(CNc2nc(-c3ccccn3)nnc2-c2ccccc2)cc1	/	/	.	/	/	.	/	/
COc1ccc(C2/C=C\CN(C(=O)c3ccc(C)cc3)CC(=O)N2Cc2ccc(F)cc2)cc1 (centres undefined)	.	.	.	.	.	.	.	.
O=C(Nc1cccc(-c2nc3ccccc3s2)c1)c1cccs1	51.6	.	.	.	.	.	45.6	.
CCN(CC)CCCNc1ccc(-c2nnc(-c3ccc(OCC(C)C)cc3)o2)cn1	48	.	.	.	.	.	.	.
